# High-throughput results as filed in PubChem BioAssay.
# PAFAH1B2 inh: blocks human PAF acetylhydrolase 1b catalytic subunit 2 | recombinant PAFAH1B2, FP-rhodamine activity probe, fluorescence polarization | 1.2% of 340,000 active | AID 492953 | inhibition, % at 3.39 µM;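 active = inhibition above the mean of all tested compounds plus 3 SD, cut at about 24% in these data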;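 note: 0% = enzyme with DMSO and 100% = wells lacking PAFAH1B2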
# Target sequence (P68402 whole entry, looked up): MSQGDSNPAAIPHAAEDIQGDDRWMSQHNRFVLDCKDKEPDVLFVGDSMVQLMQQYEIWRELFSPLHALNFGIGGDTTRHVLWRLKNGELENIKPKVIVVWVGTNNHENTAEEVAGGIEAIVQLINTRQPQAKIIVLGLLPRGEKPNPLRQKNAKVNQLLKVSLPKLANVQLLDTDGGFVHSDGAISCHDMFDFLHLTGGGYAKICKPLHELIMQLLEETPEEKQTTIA
# GRIN3A LBD mod: modulates the human NR3A ligand-binding domain. NR3A LBD differential scanning fluorimetry, Tm shift; 0% = protein alone, 100% = glycine-bound protein. Tm shift relative to glycine control, % at 25 µM. 2.5% of 340,000 active;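 active = melting temperature shift of at least 10% of the positive control shift, at one fixed dose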
# PAFAH1B3 FP inh: PAFAH1B3 (human) inhibition; Q15102; recombinant PAFAH1B3, FP-rhodamine probe, fluorescence polarization; inhibition, % at 3.39 µM; 0.28% of 340,000 active;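 active = inhibition above the screen-wide average of all tested compounds plus 3 SD, cut at about 25% in these data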;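 note: 0% = enzyme with DMSO only and 100% = wells lacking PAFAH1B3 protein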
# Target sequence (Q15102 whole entry, looked up): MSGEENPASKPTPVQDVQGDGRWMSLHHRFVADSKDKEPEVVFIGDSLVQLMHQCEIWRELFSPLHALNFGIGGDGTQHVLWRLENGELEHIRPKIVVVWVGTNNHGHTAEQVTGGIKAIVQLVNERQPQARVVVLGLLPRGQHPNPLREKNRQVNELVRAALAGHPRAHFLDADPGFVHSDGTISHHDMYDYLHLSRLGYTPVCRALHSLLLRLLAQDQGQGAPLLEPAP
# PAFAH2 FP inh: PAFAH2 (human) inhibition | Q99487 | recombinant PAFAH2, FP-rhodamine activity probe, fluorescence polarization | inhibition, % at 3.39 µM | 0.99% of 340,000 active;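 active = inhibition above the mean over all tested compounds plus 3 SD, cut at about 30% in these data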;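 note: inhibitors block probe labeling of enzyme so polarization drops; 0% = enzyme with DMSO and 100% = wells lacking PAFAH2 protein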
# pPAFAH inh: inhibitors of human plasma PAF acetylhydrolase (pPAFAH) | 1.5% of 330,000 active | inhibition, % at 3.39 µM | AID 463082 | recombinant pPAFAH, FP-rhodamine probe fluorescence polarization | Q13093;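 active = inhibition above the mean inhibition across the screen plus 3 SD, cut at about 25% in these data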;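 note: inhibitors block binding of the rhodamine activity-based probe so polarization drops; 0% = enzyme with DMSO and 100% = wells lacking pPAFAH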
# UCH37 inh: inhibitors of human deubiquitinating enzyme UCH37; Q9Y5K5; purified proteasome/UCH37, Ub-AMC cleavage fluorescence; inhibition, % (test concentration not listed); 0.33% of 330,000 active; AID 588478;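 active = mean inhibition over replicate wells above about 20%, limit read from the data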;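 note: 0% = compound-free wells with enzyme and 100% = wells lacking proteasome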
#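 Material: human UCH37 enzyme supplied as purified proteasome complex. Measure: % inhibition of Ub-AMC cleavage fluorescence. Medium: pH 7.4 Tris-HCl (50 mM) with ovalbumin, ATP-MgCl2, DTT. Times: 30 min preincubation with enzyme, 25 min cleavage at room temperature. Detection: AMC fluorescence intensity at 355/460 nm.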
# * hit, by the source's call; x = no result shown. In the library only some 4.8% were active in any assay of this set; here they are far more common.
SMILES,PAFAH1B2 inh,GRIN3A LBD mod,PAFAH1B3 FP inh,PAFAH2 FP inh,pPAFAH inh,UCH37 inh
COc1ccccc1CNC(=O)/C=C/c1ccc(S(=O)(=O)NCc2ccco2)cc1,-1,-4,11,10,25*,3
O=C1C(Cl)=C(NCc2cccnc2)C(=O)c2ccccc21,8,0,19,7,2,25*
Cn1c(NCc2ccco2)nc2c1c(=O)n(Cc1ccc(Br)cc1)c(=O)n2C,-1,-17,7,10,7,3
Cn1cc([N+](=O)[O-])c(C(=O)Nc2ccc3nc(-c4ccccc4)[nH]c3c2)n1,3,-12,10,11,6,-22
O=C(COC(=O)c1cccs1)c1ccccc1,4,0,14,34*,9,-2
CCOC(=O)NC(=O)CSc1ccc(S(=O)(=O)N2CCCCC2)cn1,8,2,4,-5,5,5
O=C(/C=C/c1cccs1)Nc1cccc(NC(=O)/C=C/c2cccs2)n1,-40,24*,-82,-79,-52,-17
O=C(NN=CC1C(c2ccccc2)C1(Cl)Cl)c1cccc(Br)c1 (centres undefined),x,x,x,x,x,-6
Cc1ccc(-c2csc(NC(CO)c3nc4ccccc4n3CCOCCO)n2)cc1 (centres undefined),7,-3,4,-3,13,2
C[C@@H]1CN([C@H](C)CO)C(=O)c2cccc(NC(=O)Nc3ccc(F)cc3)c2O[C@H]1CN(C)C(=O)Nc1ccc(C(F)(F)F)cc1,50*,15*,6,0,-9,0
O=c1[nH]n2c(=O)c3c([nH]c2c1N=Nc1cccc(Cl)c1)CCC3,10,6,3,16,24,18
CS(=O)(=O)N(CC(=O)NN=Cc1cccs1)c1cccc(Cl)c1Cl,x,x,x,x,x,3
Oc1cc(O)cc(-c2cc3ccc(O)cc3o2)c1,-1,16*,6,-2,8,-41
CCC(=O)Nc1ccc(C(=O)OCC(=O)c2ccc(C)c([N+](=O)[O-])c2)cc1,-3,2,11,13,5,0
COc1ccccc1C(=O)NCC(=O)NN=Cc1cccc(Cl)c1,x,x,x,x,x,1
COc1ccc(C(=O)Nc2ccc(Cl)c(S(=O)(=O)Nc3ccccc3OC)c2)cc1,-7,3,-7,-44,-13,-1
COc1cc(C(C)=NNC(=O)Cc2c(C)[nH][nH]c2=O)ccc1O,x,x,x,x,x,-1
FC(F)(F)c1cccc(N2CCN(C(=S)NCC3CCCO3)CC2)c1 (centres undefined),5,-4,7,3,30*,-1
CCOC(=O)c1cnc2ccc(OCC)cc2c1N(C)Cc1ccccc1,2,11*,6,2,10,-3
Nc1ccc(C(=O)N/N=C/c2cccc(Oc3ccccc3)c2)cc1,6,10*,-5,1,x,x
CCOc1cc(C=NNC(=O)COc2nc(C)cc(COC)c2C#N)ccc1O,x,x,x,x,x,3
Cc1ccc(/C=C2\SC(=S)N(CCC(=O)NNC(=O)c3ccccc3O)C2=O)cc1,8,16*,5,-5,17,10
Cc1cc(C)n(-c2ccc(C(=O)Nc3cccc([N+](=O)[O-])c3)cc2)n1,4,19*,-5,0,-3,4
CCCc1ccc(Oc2cn[nH]c2-c2ccc(O)cc2O)cc1,0,28*,4,7,11,5
O=C(c1ccc(Cl)c([N+](=O)[O-])c1)N(c1ccccn1)c1ccccn1,1,15*,2,3,-3,3
SMILES,PAFAH1B2 inh,GRIN3A LBD mod,PAFAH1B3 FP inh,PAFAH2 FP inh,pPAFAH inh,UCH37 inh
CCOC(=O)c1c(NC(=O)c2ccc(Cl)cc2)csc1C,0,18*,-2,-5,3,0
S=C(NCc1ccc(Cl)cc1Cl)NC1CCCCC1,1,32*,7,-10,1,7
O=C(COC(=O)c1cccc(S(=O)(=O)N2CCCCC2)c1)NCc1ccccc1,8,0,3,11,x,1
CCOc1ccc2nc(NC(=O)Nc3ccccc3)sc2c1,-1,35*,3,4,6,2
CC(=O)Nc1ccc(NC(=O)CSc2ccc(-c3cccnc3)nn2)cc1,-2,-5,-3,1,3,-1
COc1ccc(C(=O)N2CCCC(Nc3ccc(C)c(C)c3)C2)cc1F (centres undefined),5,16*,11,3,5,4
S=c1[nH]nc(-c2cc(-c3ccccc3)n[nH]2)n1N=Cc1c2ccccc2cc2ccccc12,x,x,x,x,x,8
O=C(OCc1nc2ccccc2s1)c1ccc(Br)s1,1,0,3,17,11,2
